# Columns and labels:
# [1] = tested on: Hepatitis C virus; experiment: Inhibition of HCV genotype 1b NS3/4A protease; parameters: species or system Hepatitis C virus subtype 1b
# Outline: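 Full-length HCV NS3/4A protease; inhibition reported as Ki. Mean of at least three independent experiments.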
# [2] = tested on: Hepatitis C virus; experiment: Antiviral activity against HCV infected in human HuH7 cells by subgenomic replication assay in presence of 10% fetal calf serum; assay type: functional, organism-based, Hepacivirus hominis; conditions: Huh-7
# Outline: (§1)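 HCV replicon replication assay in Huh-7 cells; EC50 is the concentration giving 50% inhibition of replication. Run with 10% fetal calf serum (low serum) or 50% normal human serum (to gauge protein binding). Mean of at least three independent experiments.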
# [3] = tested on: Hepatitis C virus; experiment: Antiviral activity against HCV infected in human HuH7 cells by subgenomic replication assay in presence of 50% normal human serum; assay type: functional, organism-based, Hepacivirus hominis, Huh-7; outline: as §1
EC50 [2] [nM],SMILES,Ki [1] [nM],"EC50 ([3]; Hepatitis C virus, Huh-7) [nM]",EC50 ([3]; huh-7) [nM]
,C=C[C@H]1C[C@]1(NC(=O)[C@@H]1C[C@@H]2CN1C(=O)[C@H](C(C)(C)C)NC(=O)OCC(C)(C)CCCCc1cccc3c1CN(C3)C(=O)O2)C(=O)O,2800,,
,C=CC1CC1(NC(=O)[C@@H]1C[C@@H]2CN1C(=O)[C@H](C(C)(C)C)NC(=O)OCC(C)(C)CCCCc1cccc3c1CN(C3)C(=O)O2)P(=O)(O)O (mixture of isomers),16,,
660,C=CC1CC1(NC(=O)[C@@H]1C[C@@H]2CN1C(=O)[C@H](C(C)(C)C)NC(=O)OCC(C)(C)CCCCc1cccc3c1CN(C3)C(=O)O2)P(=O)(O)OCC (mixture of isomers),70,2400,
500,C=CC1CC1(NC(=O)[C@@H]1C[C@@H]2CN1C(=O)[C@H](C(C)(C)C)NC(=O)OCC(C)(C)CCCCc1cccc3c1CN(C3)C(=O)O2)P(C)(=O)O (mixture of isomers),2,250,
20000,"C=CC1CC1(NC(=O)[C@@H]1C[C@@H]2CN1C(=O)[C@H](C(C)(C)C)NC(=O)OCC(C)(C)CCCCc1cccc3c1CN(C3)C(=O)O2)P(=O)(OCC)OCC (single isomer, unassigned)",,15000,
,C=CC1CC1(NC(=O)[C@@H]1C[C@@H]2CN1C(=O)[C@H](C(C)(C)C)NC(=O)OCC(C)(C)CCCCc1cccc3c1CN(C3)C(=O)O2)P(=O)(OCC)OCC (stereo in doubt),2900,,20000

# Reference: ChEMBL document CHEMBL1138440, “Phosphorous acid analogs of novel P2-P4 macrocycles as inhibitors of HCV-NS3 protease” (Bioorg Med Chem Lett, 2009)
